The structures appear in SMILES notation.

We go through 28 molecules from ChEMBL document CHEMBL1781999, “Lead optimization of aryl and aralkyl amine-based triazolopyrimidine inhibitors of Plasmodium falciparum dihydroorotate dehydrogenase with antimalarial activity in mice” (J Med Chem, 2011).

The target in experiment [1] is T1, Dihydroorotate dehydrogenase (Plasmodium falciparum, UniProt Q54A96).
T1 sequence (Q54A96 whole entry): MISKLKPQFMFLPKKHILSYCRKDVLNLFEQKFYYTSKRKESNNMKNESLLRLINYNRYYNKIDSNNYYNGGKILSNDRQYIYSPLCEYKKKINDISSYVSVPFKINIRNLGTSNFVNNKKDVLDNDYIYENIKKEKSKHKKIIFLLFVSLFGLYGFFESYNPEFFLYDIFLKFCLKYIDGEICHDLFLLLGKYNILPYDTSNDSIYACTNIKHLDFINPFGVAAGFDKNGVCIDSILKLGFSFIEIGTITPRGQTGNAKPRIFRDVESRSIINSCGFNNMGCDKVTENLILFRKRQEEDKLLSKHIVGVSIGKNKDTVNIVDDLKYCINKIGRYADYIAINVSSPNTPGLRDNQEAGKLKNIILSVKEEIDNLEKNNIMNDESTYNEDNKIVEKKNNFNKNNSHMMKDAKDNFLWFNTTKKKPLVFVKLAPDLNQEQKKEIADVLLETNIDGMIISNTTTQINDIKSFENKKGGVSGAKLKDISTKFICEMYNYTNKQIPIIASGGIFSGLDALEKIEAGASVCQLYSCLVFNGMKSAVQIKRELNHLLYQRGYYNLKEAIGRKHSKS
The experiment can be described thus: Inhibition of His6-tagged recombinant Plasmodium falciparum dihydroorotate dehydrogenase expressed in Escherichia coli using L-dihydroorotate as substrate after 5 to 10 mins by DCIP dye-based assay.

The next experiment has as its system Plasmodium falciparum. The experiment can be described thus: Antimalarial activity against Plasmodium falciparum 3D7 infected in human A positive erythrocytes by [3H]hypoxanthine uptake assay in presence of serum in medium. In kind it is functional, organism-based. The essentials:
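Growth read by [3H]-hypoxanthine uptake. Each concentration run in quadruplicate and fitted to a four-parameter variable-slope log[I]-response model for 50% growth inhibition.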

Experiment [2] is described as follows: Inhibition of His6-tagged recombinant Plasmodium berghei dihydroorotate dehydrogenase expressed in Escherichia coli using L-dihydroorotate as substrate after 10 to 15 mins by DCIP dye-based assay. The following applies: in the assay text read “5 to 10 mins” for “10 to 15 mins”. The essentials: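 Truncated soluble enzyme lacking the N-terminal membrane domain. Final concentrations: 0.2 mM L-dihydroorotate, 0.02 mM CoQD, 0.12 mM DCIP. Reaction started with 10 nM enzyme and read at 600 nm for 5–10 min at 20 °C. Inhibitor 0.01–100 μM in 3-fold steps, in triplicate. IC50 from a three-parameter fit of vi/vo from initial rates.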

The target of experiment [3] is Dihydroorotate dehydrogenase (quinone), mitochondrial (Homo sapiens, UniProt Q02127). The experiment can be described thus: Inhibition of His6-tagged recombinant human dihydroorotate dehydrogenase expressed in Escherichia coli using L-dihydroorotate as substrate after 5 to 10 mins by DCIP dye-based assay.
Dihydroorotate dehydrogenase (quinone), mitochondrial, sequence (Q02127 whole entry): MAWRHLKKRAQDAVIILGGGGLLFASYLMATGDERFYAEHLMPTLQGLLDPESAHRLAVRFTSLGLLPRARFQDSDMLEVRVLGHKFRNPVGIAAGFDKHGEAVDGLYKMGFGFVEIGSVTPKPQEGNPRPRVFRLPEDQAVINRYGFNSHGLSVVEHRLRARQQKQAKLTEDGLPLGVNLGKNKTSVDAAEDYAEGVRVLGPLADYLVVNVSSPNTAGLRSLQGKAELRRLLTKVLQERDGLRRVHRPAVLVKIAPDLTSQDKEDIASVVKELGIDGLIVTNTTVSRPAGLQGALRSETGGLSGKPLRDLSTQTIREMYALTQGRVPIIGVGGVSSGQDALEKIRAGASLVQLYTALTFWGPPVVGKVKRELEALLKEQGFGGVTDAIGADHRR

The term IC50 denotes the midpoint of a concentration-inhibition curve. In the case of `Cc1cc(NC2CC2)n2ncnc2n1`, in experiment [1], the IC50 is more than 100 µM.

What is called EC50 is the concentration needed to bring the measured effect to its halfway point. Regarding `Cc1cc(Nc2ccc(C(F)(F)F)c(C(F)(F)F)c2)n2ncnc2n1`, in the experiment on Plasmodium falciparum, the EC50 was found to be 2.3 µM. Further, the 50% inhibitory concentration (IC50) came out at 0.55 µM in experiment [2] and 0.54 µM in experiment [1].

`CCCCCc1ccc(Nc2cc(C)nc3ncnn23)cc1`: in the experiment on Plasmodium falciparum, the EC50 was more than 5 µM. Further, the concentration for half-maximal inhibition (IC50) is 22 µM in experiment [2], more than 100 µM in experiment [3] and 0.82 µM in experiment [1].

Take `Cc1cc(NCc2ccc(F)cc2)n2ncnc2n1`: the 50% effective concentration (EC50) in the experiment on Plasmodium falciparum is more than 10 µM. Also, the IC50 in experiment [1] was more than 100 µM.

Consider `Cc1cc(Nc2ccc3[nH]c(C(F)(F)F)nc3c2)n2ncnc2n1`, for which, in the experiment on Plasmodium falciparum, the EC50 came out at 25 µM. In addition, the half-maximal inhibitory concentration (IC50) in experiment [2] was more than 50 µM; in experiment [1], 21 µM.

Turning to `CCCCCCc1ccc(Nc2cc(C)nc3ncnn23)cc1`, the 50% effective concentration (EC50) in the experiment on Plasmodium falciparum was more than 5 µM. The concentration for half-maximal inhibition (IC50) was determined as 20 µM in experiment [2] and 4.2 µM in experiment [1].

In the case of `CCCCCCCNc1cc(C)nc2ncnn12`, the EC50 in the experiment on Plasmodium falciparum worked out at 13 µM. For the same molecule, the IC50 in experiment [2] came to 55 µM; in experiment [1] it was 8.6 µM.

For `Cc1cc(NC2CCCCC2)n2ncnc2n1`, in experiment [1], the IC50 was more than 100 µM.

Turning to `Cc1cc(NC2CCc3cc(F)ccc3C2)n2ncnc2n1` (centres undefined), the EC50 with Plasmodium falciparum came to 2.5 µM. Moreover, the half-maximal inhibitory concentration (IC50) in experiment [2] came to 1.9 µM; in experiment [1], 0.63 µM.

On to `Cc1cc(Nc2ccc(OC(C)(C)C)cc2)n2ncnc2n1`, for which the half-maximal effective concentration (EC50) in the experiment with Plasmodium falciparum was more than 10 µM. Moreover, the IC50 in experiment [1] worked out at 44 µM.

As to `Cc1cc(NC2CCC2)n2ncnc2n1`, the half-maximal inhibitory concentration (IC50) in experiment [1] was more than 100 µM.

`CCc1c(C)nc2ncnn2c1Nc1ccc(C(C)C)cc1`: the concentration for a half-maximal effect (EC50) in the experiment with Plasmodium falciparum was more than 10 µM. Moreover, the IC50 in experiment [2] is 4.5 µM; in experiment [3] it was more than 100 µM; in experiment [1] it was 1.7 µM.

In the case of `CCc1c(C)nc2ncnn2c1Nc1ccc(OC(F)(F)F)cc1`, the half-maximal effective concentration (EC50) with Plasmodium falciparum is more than 10 µM. Besides, the concentration for half-maximal inhibition (IC50) was 5.7 µM in experiment [2] and more than 100 µM in experiment [3].

On to `FC(F)(F)c1ccc(Nc2cc(C(F)(F)F)nc3ncnn23)cc1`, for which the EC50 in the experiment with Plasmodium falciparum was more than 10 µM. Further, the IC50 in experiment [2] was 2.3 µM; in experiment [3], more than 100 µM; in experiment [1], 1.7 µM.

In the case of `CCCCCCCc1ccc(Nc2cc(C)nc3ncnn23)cc1`, the EC50 with Plasmodium falciparum was more than 5 µM. For the same molecule, the IC50 in experiment [2] is more than 50 µM; in experiment [1], 24 µM.

Take `Cc1cc(NC2CCCCCC2)n2ncnc2n1`: the half-maximal inhibitory concentration (IC50) in experiment [1] was more than 100 µM.

On to `Cc1cc(NC2CCCCCCC2)n2ncnc2n1`, for which the IC50 in experiment [1] is more than 100 µM.

As for `Cc1cc(Nc2ccc(CC(F)(F)F)cc2)n2ncnc2n1`, the IC50 is 8.8 µM in experiment [2] and 2.5 µM in experiment [1].

As to `CCc1cc(Nc2ccc(C(F)(F)F)cc2)n2ncnc2n1`, the EC50 in the experiment on Plasmodium falciparum worked out at 2.3 µM. Moreover, the concentration for half-maximal inhibition (IC50) in experiment [2] is 2 µM; in experiment [3], more than 100 µM; in experiment [1] it was 0.78 µM.

Regarding `Cc1cc(NCc2ccccc2)n2ncnc2n1`, the EC50 in the experiment on Plasmodium falciparum was more than 10 µM. Moreover, in experiment [1], the IC50 was more than 100 µM.

For the molecule `Cc1cc(NC2CCCC2)n2ncnc2n1`, the IC50 in experiment [1] was more than 100 µM.

As to `Cc1cc(NC2Cc3ccc(F)cc3C2)n2ncnc2n1` (centres undefined), in the experiment on Plasmodium falciparum, the EC50 is 1.3 µM. Besides, the half-inhibitory concentration (IC50) in experiment [2] is 1.4 µM; in experiment [3] it was more than 50 µM; in experiment [1], 0.61 µM.

With `Cc1cc(Nc2ccc(N3CCCC3)cc2)n2ncnc2n1`, the EC50 with Plasmodium falciparum was more than 20 µM. For the same molecule, the concentration for half-maximal inhibition (IC50) is more than 50 µM in experiment [2] and 3.5 µM in experiment [1].

With `Cc1cc(NCCc2ccccc2)n2ncnc2n1`, the concentration for a half-maximal effect (EC50) in the experiment on Plasmodium falciparum is more than 20 µM. Further, the IC50 in experiment [2] stood at 27 µM; in experiment [1] it was 15 µM.

On to `Cc1ccc(Nc2c3c(nc4ncnn24)CCC3)cc1F`, for which the half-maximal effective concentration (EC50) in the experiment with Plasmodium falciparum was determined as 8.3 µM. For the same molecule, the IC50 was 1.3 µM in experiment [2] and more than 100 µM in experiment [3].

As to `Cc1cc(Nc2ccc(C(C)(C)C#N)cc2)n2ncnc2n1`, in the experiment with Plasmodium falciparum, the EC50 stood at 3.7 µM.

For `Cc1cc(NC2CCCCCCCCCCC2)n2ncnc2n1`, the IC50 in experiment [1] was determined as 58 µM.

For the molecule `COc1cc2c(cc1OC)CC(Nc1cc(C)nc3ncnn13)C2`, the EC50 in the experiment on Plasmodium falciparum turned out to be 7.7 µM. In addition, the 50% inhibitory concentration (IC50) was determined as 41 µM in experiment [2] and 4.6 µM in experiment [1].
